Test results from ChEMBL document CHEMBL1154004, “Relationships between the structures of flavanone derivatives and their effects in enhancing early growth response-1 gene expression” (2009).
Calls of active or inactive are those of the source. No cut-off for these calls is given here.

Tests used:
HEK293 = assay: Increase in EGR1 mRNA expression in human HEK293 cells at 20 ug/mL after 6 to 12 hrs by dual-glo luciferase assay relative to control; type: functional
How it was run: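 Egr-1 promoter reporter assay after transient transfection. Activity is the level with compound divided by the compound-free control level, with the control set at 1.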

HeLa = assay: Increase in EGR1 mRNA expression in human HeLa cells after 1 hr by Western blotting; type: functional, cell-based; details: in the assay text read “EGR1 protein expression” for “EGR1 mRNA expression”
How it was run: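 Human cervix carcinoma HeLa cells were left untreated or exposed to compound at 10, 20 or 40 for 1 h. Egr-1 protein level was then examined by Western blot.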

| SMILES | fold change (FC) (HEK293) | Activity (HeLa) |
| --- | --- | --- |
| COc1ccc([C@@H]2CC(=O)c3c(O)cc(O)cc3O2)cc1O [HESPERETIN] | 2.4 |  |
| O=C1CC(c2ccccc2O)Oc2ccc(O)cc21 (centres undefined) | 1.2 |  |
| COc1ccc2c(c1)C(=O)CC(c1ccc(OC)c(OC)c1)O2 (centres undefined) | 0.7 |  |
| O=C1CC(c2cccc(O)c2)Oc2ccccc21 (centres undefined) [3'-HYDROXYFLAVANONE] | 6.7 | Active |
| O=C1CC(c2ccccc2)Oc2c(Cl)cccc21 (centres undefined) | 1.7 |  |
| O=C1CC(c2ccccc2)Oc2cc(O)ccc21 (centres undefined) [7-HYDROXYFLAVANONE] | 2.1 |  |
| COc1ccc(C2CC(=O)c3ccccc3O2)cc1OC (centres undefined) | 4.3 |  |
| Cc1ccc(C2CC(=O)c3cccc(Cl)c3O2)cc1 (centres undefined) | 1.3 |  |
| O=C1CC(c2ccc(F)cc2)Oc2c(Cl)cccc21 (centres undefined) | 2.4 |  |
| O=C1c2ccc(O)cc2OC(c2ccc(O)c(O)c2)C1O (centres undefined) | 1.3 |  |
| O=C1C[C@@H](c2ccccc2)Oc2cc(O)cc(O)c21 [PINOCEMBRIN] | 0.4 |  |
| O=C1C[C@@H](c2ccc(O)cc2)Oc2cc(O)cc(O)c21 [NARINGENIN] | 1.2 |  |
| O=C1c2ccc(O)cc2O[C@@H](c2cc(O)c(O)c(O)c2)[C@@H]1O [DIHYDROROBINETIN] | 0.7 |  |
| COc1cc(OC)c2c(c1)OC(c1ccccc1)CC2=O (centres undefined) [DIMETHYLPINOCEMBRIN] | 1.9 |  |
| O=C1C[C@@H](c2ccc(O)c(O)c2)Oc2cc(O)cc(O)c21 [ERIODICTYOL] | 2.1 |  |
| O=C1CC(c2ccccc2)Oc2ccc(O)cc21 (centres undefined) | 1.3 |  |
| COc1cc(C2CC(=O)c3c(O)cc(O)cc3O2)cc(OC)c1OC (centres undefined) | 1.2 |  |
| COc1ccc2c(c1)OC(c1cc(OC)c(OC)c(OC)c1)CC2=O (centres undefined) | 1 |  |
| COc1cc(O)c2c(c1)O[C@H](c1ccccc1)CC2=O [PINOSTROBIN] | 1.6 |  |

| SMILES | fold change (FC) (HEK293) | Activity (HeLa) |
| --- | --- | --- |
| COc1ccc(C2CC(=O)c3c(OC)cc(OC)cc3O2)cc1 (centres undefined) | 0.7 |  |
| COc1ccc(C2CC(=O)c3cc(Cl)ccc3O2)cc1OC (centres undefined) | 0.7 |  |
| COc1ccc2c(c1)OC(c1ccccc1)CC2=O (centres undefined) | 1.1 |  |
| COc1cc([C@@H]2CC(=O)c3c(O)cc(O)cc3O2)ccc1O [HOMOERIODICTYOL] | 1.2 |  |
| COc1ccc2c(c1)C(=O)CC(c1ccccc1)O2 (centres undefined) | 1.6 |  |
| COc1cccc(C2CC(=O)c3cc(OC)ccc3O2)c1 (centres undefined) | 2.5 |  |
| COc1cc(C2CC(=O)c3ccccc3O2)ccc1O (centres undefined) | 5.1 |  |
| COc1ccc2c(c1)C(=O)CC(c1cccc(OC)c1OC)O2 (centres undefined) | 3.9 |  |
| COc1cc(O)cc2c1C(=O)CC(c1ccccc1)O2 (centres undefined) | 1 |  |
| O=C1c2c(O)cc(O)cc2OC(c2ccc(O)c(O)c2)C1O (centres undefined) [TAXIFOLIN] | 1.3 |  |
| Cc1ccc(C2CC(=O)c3cc(Cl)ccc3O2)cc1 (centres undefined) | 0.8 |  |
| COc1ccc(C2CC(=O)c3ccccc3O2)cc1 (centres undefined) | 1.2 |  |
| COc1ccc(C2CC(=O)c3cc(OC)ccc3O2)c(OC)c1 (centres undefined) | 1.5 |  |
| O=C1CC(c2ccccc2O)Oc2ccccc21 (centres undefined) [2'-HYDROXY-FLAVANONE] | 4.2 | Active |
| O=C1CC(c2ccc(O)cc2)Oc2ccccc21 (centres undefined) [4'-HYDROXY-FLAVANONE] | 1.4 |  |
| O=C1CC(c2ccccc2)Oc2ccccc21 (centres undefined) [FLAVANONE] | 2.3 |  |
| COc1cc(O)c2c(c1)OC(c1ccc(O)cc1)CC2=O (centres undefined) | 0.4 |  |
| COc1cccc2c1C(=O)CC(c1ccccc1)O2 (centres undefined) | 3.6 |  |
